Laboratory results reported in ChEMBL document CHEMBL2202989, “New adamantane phenylalkylamines with σ-receptor binding affinity and anticancer activity, associated with putative antagonism of neuropathic pain” (J Med Chem, 2012).

tested on: SK-HEP1; experiment: Growth inhibition of human SKHEP1 cells after 48 hrs by SRB assay; format: functional; settings: SK-HEP1, 48 h
How it was run: (§1)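 Cells grown in RPMI 1640 with 5% heat-inactivated FCS, 2 mM L-glutamine and antibiotics, 37 °C, 5% CO2. Seeded at 3500–30000 cells/well and left 24 h before dosing. DMSO solutions added at 10-fold dilutions from 100 to 0.01 μM for 48 h. Cells TCA-fixed and SRB-stained, absorbance read at 540 nm; GI50 derived against the time-zero plate.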

Row | SMILES | GI50 [µM] | TGI [µM]
1 | CN1CCN(CCc2ccc(C(c3ccccc3)C34CC5CC(CC(C5)C3)C4)cc2)CC1 (stereo unspecified) | 3.69 | 6.36

same assay, conditions: SK-HEP1, 48 h, read-out: LC50 (the source's name)

Row | SMILES | CC50 [µM]
2 | CN1CCN(CCc2ccc(C(c3ccccc3)C34CC5CC(CC(C5)C3)C4)cc2)CC1 (stereo unspecified) | 0.00902

tested on: PC-3; experiment: Growth inhibition of human PC3 cells after 48 hrs by SRB assay; format: functional; settings: PC-3, 48 h; how it was run: as §1

Row | SMILES | GI50 [µM] | TGI [µM]
3 | CN1CCN(CCc2ccc(C(c3ccccc3)C34CC5CC(CC(C5)C3)C4)cc2)CC1 (stereo unspecified) | 4.57 | 9

same assay, conditions: PC-3, 48 h, read-out: LC50 (the source's name)

Row | SMILES | CC50 [µM]
4 | CN1CCN(CCc2ccc(C(c3ccccc3)C34CC5CC(CC(C5)C3)C4)cc2)CC1 (stereo unspecified) | 0.0135

tested on: IGROV-1; experiment: Growth inhibition of human IGROV1 cells after 48 hrs by SRB assay; format: functional; settings: IGROV-1, 48 h; how it was run: as §1

Row | SMILES | GI50 [µM] | TGI [µM]
5 | CN1CCN(CCc2ccc(C(c3ccccc3)C34CC5CC(CC(C5)C3)C4)cc2)CC1 (stereo unspecified) | 4.29 | 8.93

same assay, conditions: IGROV-1, 48 h, read-out: LC50 (the source's name)

Row | SMILES | CC50 [µM]
6 | CN1CCN(CCc2ccc(C(c3ccccc3)C34CC5CC(CC(C5)C3)C4)cc2)CC1 (stereo unspecified) | 0.0136

tested on: OVCAR-5; experiment: Growth inhibition of human OVCAR5 cells after 48 hrs by SRB assay; format: functional; settings: OVCAR-5, 48 h; how it was run: as §1

Row | SMILES | GI50 [µM] | TGI [µM]
7 | CN1CCN(CCc2ccc(C(c3ccccc3)C34CC5CC(CC(C5)C3)C4)cc2)CC1 (stereo unspecified) | 17.4 | 29.3

same assay, conditions: OVCAR-5, 48 h, read-out: LC50 (the source's name)

Row | SMILES | CC50 [µM]
8 | CN1CCN(CCc2ccc(C(c3ccccc3)C34CC5CC(CC(C5)C3)C4)cc2)CC1 (stereo unspecified) | 0.0624

tested on: HCT-15; experiment: Growth inhibition of human HCT15 cells after 48 hrs by SRB assay; format: functional; settings: HCT-15, 48 h; how it was run: as §1

Row | SMILES | GI50 [µM] | TGI [µM]
9 | CN1CCN(CCc2ccc(C(c3ccccc3)C34CC5CC(CC(C5)C3)C4)cc2)CC1 (stereo unspecified) | 4.64 | 8.26

same assay, conditions: HCT-15, 48 h, read-out: LC50 (the source's name)

Row | SMILES | CC50 [µM]
10 | CN1CCN(CCc2ccc(C(c3ccccc3)C34CC5CC(CC(C5)C3)C4)cc2)CC1 (stereo unspecified) | 0.1

tested on: MIA PaCa-2; experiment: Growth inhibition of human MIAPaCa2 cells after 48 hrs by SRB assay; format: functional; settings: MIA PaCa-2, 48 h; how it was run: as §1

Row | SMILES | GI50 [µM] | TGI [µM]
11 | CN1CCN(CCc2ccc(C(c3ccccc3)C34CC5CC(CC(C5)C3)C4)cc2)CC1 (stereo unspecified) | 7.5 | 36

same assay, conditions: MIA PaCa-2, 48 h, read-out: LC50 (the source's name)

Row | SMILES | CC50 [µM]
12 | CN1CCN(CCc2ccc(C(c3ccccc3)C34CC5CC(CC(C5)C3)C4)cc2)CC1 (stereo unspecified) | 0.0762

tested on: MCF7; experiment: Growth inhibition of human MCF7 cells after 48 hrs by SRB assay; format: functional; settings: MCF7, 48 h; how it was run: as §1

Row | SMILES | GI50 [µM] | TGI [µM]
13 | CN1CCN(CCc2ccc(C(c3ccccc3)C34CC5CC(CC(C5)C3)C4)cc2)CC1 (stereo unspecified) | 2.77 | 5.7

same assay, conditions: MCF7, 48 h, read-out: LC50 (the source's name)

Row | SMILES | CC50 [µM]
14 | CN1CCN(CCc2ccc(C(c3ccccc3)C34CC5CC(CC(C5)C3)C4)cc2)CC1 (stereo unspecified) | 0.0086

tested on: NHDF; experiment: (§2) Growth inhibition of human NHDF cells after 48 hrs by SRB assay; format: cell-based; settings: nhdf, 48 h; how it was run: as §1

Row | SMILES | LC50 [µM] | TGI [µM]
15 | CN1CCN(CCc2ccc(C(c3ccccc3)C34CC5CC(CC(C5)C3)C4)cc2)CC1 (stereo unspecified) | 100 | 8.07

tested on: not listed separately; experiment: as §2; format: cell-based; settings: NHDF cells; how it was run: as §1

Row | SMILES | GI50 at 48 h [µM]
16 | CN1CCN(CCc2ccc(C(c3ccccc3)C34CC5CC(CC(C5)C3)C4)cc2)CC1 (stereo unspecified) | 4.18

tested on: BXPC-3; experiment: Growth inhibition of human BxPC3 cells after 48 hrs by SRB assay; format: functional; settings: BXPC-3, 48 h; how it was run: as §1

Row | SMILES | GI50 [µM] | LC50 [µM] | TGI [µM]
17 | CN1CCN(CCc2ccc(C(c3ccccc3)C34CC5CC(CC(C5)C3)C4)cc2)CC1 (stereo unspecified) | 5.76 | 0.1 | 19.9

target: Sigma non-opioid intracellular receptor 1 (Homo sapiens, UniProt Q99720); experiment: Displacement of [3H]-(+)-pentazocine from sigma 1 receptor in human Jurkat cell membrane; format: cell membranes; settings: not given
How it was run: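 Jurkat cell membranes incubated with 8 nM [3H](+)-pentazocine and a range of test concentrations for 2 h at 22 °C in Tris-HCl buffer, pH 7.4. Nonspecific binding defined with 10 μM haloperidol. Run in triplicate.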

Sequence of Sigma non-opioid intracellular receptor 1 (Q99720 whole entry): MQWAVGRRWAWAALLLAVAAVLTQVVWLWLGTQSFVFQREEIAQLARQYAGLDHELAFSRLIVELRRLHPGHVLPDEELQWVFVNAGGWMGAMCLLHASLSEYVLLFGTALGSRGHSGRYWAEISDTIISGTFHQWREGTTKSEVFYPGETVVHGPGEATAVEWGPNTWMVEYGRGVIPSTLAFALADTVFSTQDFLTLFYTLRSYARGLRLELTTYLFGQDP

Row | SMILES | IC50 [µM]
18 | CN1CCN(CCc2ccc(C(c3ccccc3)C34CC5CC(CC(C5)C3)C4)cc2)CC1 (stereo unspecified) | 0.0029

tested on: U-251; experiment: Growth inhibition of human U251 cells after 48 hrs by SRB assay; format: functional; settings: U-251, 48 h; how it was run: as §1

Row | SMILES | GI50 [µM] | TGI [µM]
19 | CN1CCN(CCc2ccc(C(c3ccccc3)C34CC5CC(CC(C5)C3)C4)cc2)CC1 (stereo unspecified) | 3.37 | 6.09

same assay, conditions: U-251, 48 h, read-out: LC50 (the source's name)

Row | SMILES | CC50 [µM]
20 | CN1CCN(CCc2ccc(C(c3ccccc3)C34CC5CC(CC(C5)C3)C4)cc2)CC1 (stereo unspecified) | 0.00881

target: not listed separately; experiment: Displacement of [3H]1,3-di-otolylguanidine from sigma 2 receptor in rat cerebral cortex membranes; format: cell membranes, Membrane; settings: not given
How it was run: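 Rat cerebral cortex membranes incubated with 5 nM [3H]DTG plus 300 nM (+)-pentazocine to mask σ1 sites, together with a range of test concentrations, 2 h at 22 °C in Tris-HCl, pH 7.4. Nonspecific binding defined with 10 μM haloperidol.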

Row | SMILES | IC50 [µM]
21 | CN1CCN(CCc2ccc(C(c3ccccc3)C34CC5CC(CC(C5)C3)C4)cc2)CC1 (stereo unspecified) | 0.0801

tested on: not listed separately; experiment: Growth inhibition of human MSC cells after 48 hrs by SRB assay; format: cell-based; settings: not given; how it was run: as §1

Row | SMILES | TGI [µM]
22 | CN1CCN(CCc2ccc(C(c3ccccc3)C34CC5CC(CC(C5)C3)C4)cc2)CC1 (stereo unspecified) | 6.39

tested on: HUVEC; experiment: (§3) Growth inhibition of human HUVEC cells after 48 hrs by SRB assay; format: cell-based; settings: huvec, 48 h; how it was run: as §1

Row | SMILES | LC50 [µM] | TGI [µM]
23 | CN1CCN(CCc2ccc(C(c3ccccc3)C34CC5CC(CC(C5)C3)C4)cc2)CC1 (stereo unspecified) | 9.6 | 6.46

tested on: not listed separately; experiment: as §3; format: cell-based; settings: HUVEC cells; how it was run: as §1

Row | SMILES | GI50 at 48 h [µM]
24 | CN1CCN(CCc2ccc(C(c3ccccc3)C34CC5CC(CC(C5)C3)C4)cc2)CC1 (stereo unspecified) | 3.32
